ChEMBL document CHEMBL4190252, “Synthesis, antitumor activity and CDK1 inhibiton of new thiazole nortopsentin analogues” (Eur J Med Chem, 2017)
Activity calls are given as the source filed them. The rule behind the calls is not given here.

Key:
[1] = system: Caco-2; experiment: Cytotoxicity against human Caco2 cells assessed as reduction in cell viability after 72 hrs by MTT assay; format: cell-based; details: caco-2, 72 h
Summary of the method: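 Caco-2 cells grown in RPMI with 10% FBS and L-glutamine, then treated 15 days after confluence, once differentiated into normal intestinal-like cells. Seeded at 2 × 10^4 cells/well and exposed 72 h to 5–100 µM, DMSO 0.1% vehicle. MTT 2 h at 37 °C, formazan in DMSO, absorbance 570 nm. Vehicle control = 100%; LC50 from viability-versus-concentration plot. At least three experiments in triplicate.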

[2] = system: A549; experiment: Growth inhibition of human A549/ATCC cells incubated for 48 hrs by sulforhodamine B assay; format: functional; details: A549, 48 h
Summary of the method: (§1)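 NCI full panel screen: five 10-fold dilutions (10^-4–10^-8 M). GI50 is the molar concentration giving 50% inhibition of net cell growth.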

[3] = system: SK-OV-3; experiment: Growth inhibition of human SKOV3 cells incubated for 48 hrs by sulforhodamine B assay; format: functional; details: SK-OV-3, 48 h
Summary of the method: (§2)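 NCI full-panel human tumour cell screen. Cells were exposed to five 10-fold dilutions from 10^-4 to 10^-8 M. GI50 is the molar concentration giving 50% inhibition of net cell growth, and a mean graph midpoint was calculated across the panel.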

[4] = system: SN12C; experiment: Growth inhibition of human SN12C cells incubated for 48 hrs by sulforhodamine B assay; format: functional; summary of the method: as §2
[5] = system: MCF7; experiment: Cell cycle arrest in human MCF7 cells assessed as reduction in accumulation at S phase at GI50 concentration after 48 hrs by propidium iodide-staining based flow cytometry; format: functional
Summary of the method: (§3)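 Cells were trypsinized, washed in cold PBS, and 1 x 10^6 cells stained with 20 µg/ml PI plus 200 µg/ml RNase for 30 min at room temperature in the dark. At least 1x 10^4 cells were analysed by flow cytometry. Mean±SD of three experiments in triplicate.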

[6] = system: NCI-H460; experiment: Growth inhibition of human NCI-H460 cells incubated for 48 hrs by sulforhodamine B assay; format: functional; details: NCI-H460, 48 h; summary of the method: as §1
[7] = system: HT-29; experiment: Growth inhibition of human HT-29 cells incubated for 48 hrs by sulforhodamine B assay; format: functional; details: HT-29, 48 h; summary of the method: as §1
[8] = system: Hs-578T; experiment: Growth inhibition of human Hs 578T cells incubated for 48 hrs by sulforhodamine B assay; format: functional; summary of the method: as §1
[9] = system: NCI-H23; experiment: Growth inhibition of human NCI-H23 cells incubated for 48 hrs by sulforhodamine B assay; format: functional; details: NCI-H23, 48 h; summary of the method: as §1
[10] = system: HOP-62; experiment: Growth inhibition of human HOP62 cells incubated for 48 hrs by sulforhodamine B assay; format: functional; details: HOP-62, 48 h; summary of the method: as §1
[11] = system: SF-539; experiment: Growth inhibition of human SF539 cells incubated for 48 hrs by sulforhodamine B assay; format: functional; details: SF-539, 48 h; summary of the method: as §1
[12] = system: MCF7; experiment: Induction of apoptosis in human MCF7 cells assessed as viable cells at 2 x 10^-6 M after 72 hrs by Annexin V/propidium iodide double staining-based flow cytometry (reference value: 98.9%); format: functional; details: MCF7, 72 h, read-out: Activity
Summary of the method: (§4)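 MCF-7 cells were grown in RPMI with 10% FBS, 2 mM L-glutamine and antibiotics at 37 °C in 5% CO2. They were seeded at 2.0 x 10^5 cells/cm2 in triplicate, left to adhere overnight, then treated for 72 h; DMSO 0.1% served as vehicle. Trypsinised cells at 2.0 x 10^5/mL were stained with annexin V-FITC and PI for 15 min at room temperature in the dark. At least 1.0 x 10^4 cells were gated into viable, early apoptotic, late apoptotic and necrotic quadrants.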

[13] = system: T47D; experiment: Growth inhibition of human T47D cells incubated for 48 hrs by sulforhodamine B assay; format: functional; summary of the method: as §2
[14] = system: ACHN; experiment: Growth inhibition of human ACHN cells incubated for 48 hrs by sulforhodamine B assay; format: functional; summary of the method: as §1
[15] = system: SNB-19; experiment: Growth inhibition of human SNB19 cells incubated for 48 hrs by sulforhodamine B assay; format: functional; details: SNB-19, 48 h; summary of the method: as §2
[16] = system: MCF7; experiment: Cell cycle arrest in human MCF7 cells assessed as increase in accumulation at G2/M phase at GI50 concentration after 48 hrs by propidium iodide-staining based flow cytometry; format: functional; summary of the method: as §3
[17] = system: OVCAR-4; experiment: Growth inhibition of human OVCAR4 cells incubated for 48 hrs by sulforhodamine B assay; format: functional; details: OVCAR-4, 48 h; summary of the method: as §1
[18] = system: OVCAR-8; experiment: Growth inhibition of human OVCAR8 cells incubated for 48 hrs by sulforhodamine B assay; format: functional; details: OVCAR-8, 48 h; summary of the method: as §1
[19] = system: NCI-H522; experiment: Growth inhibition of human NCI-H522 cells incubated for 48 hrs by sulforhodamine B assay; format: functional; details: NCI-H522, 48 h; summary of the method: as §1
[20] = system: MCF7; experiment: Induction of apoptosis in human MCF7 cells assessed as necrotic cells at 2 x 10^-6 M after 72 hrs by Annexin V/propidium iodide double staining-based flow cytometry (reference value: 0.1%); format: functional; summary of the method: as §4
[21] = system: MCF7; experiment: Growth inhibition of human MCF7 cells incubated for 48 hrs by sulforhodamine B assay; format: functional; details: MCF7, 48 h; summary of the method: as §1
[22] = system: DU-145; experiment: Growth inhibition of human DU145 cells incubated for 48 hrs by sulforhodamine B assay; format: functional; details: DU-145, 48 h; summary of the method: as §1
[23] = system: OVCAR-3; experiment: Growth inhibition of human OVCAR3 cells incubated for 48 hrs by sulforhodamine B assay; format: functional; details: OVCAR-3, 48 h; summary of the method: as §1
[24] = system: MCF7; experiment: Induction of apoptosis in human MCF7 cells assessed as early apoptotic cells at 2 x 10^-6 M after 72 hrs by Annexin V/propidium iodide double staining-based flow cytometry (reference value: 1%); format: functional; summary of the method: as §4
[25] = system: KM12; experiment: Growth inhibition of human KM12 cells incubated for 48 hrs by sulforhodamine B assay; format: functional; details: KM12, 48 h; summary of the method: as §1
[26] = system: CCRF-CEM; experiment: Growth inhibition of human CCRF-CEM cells incubated for 48 hrs by sulforhodamine B assay; format: functional; summary of the method: as §1
[27] = system: PC-3; experiment: Growth inhibition of human PC3 cells incubated for 48 hrs by sulforhodamine B assay; format: functional; details: PC-3, 48 h; summary of the method: as §1
[28] = system: M14; experiment: Growth inhibition of human M14 cells incubated for 48 hrs by sulforhodamine B assay; format: functional; details: M14, 48 h; summary of the method: as §1
[29] = system: HCC 2998; experiment: Growth inhibition of human HCC2998 cells incubated for 48 hrs by sulforhodamine B assay; format: functional; details: HCC 2998, 48 h; summary of the method: as §1
[30] = system: Caco-2; experiment: Cytotoxicity against human Caco2 cells assessed as reduction in cell survival at 25 to 100 uM after 72 hrs by MTT assay; format: cell-based; details: caco-2, 72 h
Summary of the method: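 Caco-2 cells, differentiated 15 days post-confluence, seeded at 2 x 10^4 cells/well and treated 72 h with 5–100 µM compound. MTT added (5 mg/mL in FBS-free medium), 2 h at 37 °C, formazan dissolved in DMSO, absorbance at 570 nm. Viability relative to vehicle control (100%); LC50 taken from the viability-concentration plot. At least three experiments in triplicate.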

[31] = system: EKVX; experiment: Growth inhibition of human EKVX cells incubated for 48 hrs by sulforhodamine B assay; format: functional; summary of the method: as §1
[32] = system: MOLT-4; experiment: Growth inhibition of human MOLT4 cells incubated for 48 hrs by sulforhodamine B assay; format: functional; details: MOLT-4, 48 h; summary of the method: as §1
[33] = system: MCF7; experiment: Induction of apoptosis in human MCF7 cells assessed as necrotic cells at 5 x 10^-8 M after 72 hrs by Annexin V/propidium iodide double staining-based flow cytometry (reference value: 0.1%); format: functional; summary of the method: as §4
[34] = system: RPMI-8226; experiment: Growth inhibition of human RPMI8226 cells incubated for 48 hrs by sulforhodamine B assay; format: functional; details: RPMI-8226, 48 h; summary of the method: as §1

COCCn1cc(-c2csc(-c3c[nH]c4ccccc34)n2)c2cccnc21
LC50 [1]: 71.4 µM | GI50 [2]: 7.1 µM | GI50 [3]: 14.8 µM | GI50 [4]: > 100 µM | Activity [5]: Active | GI50 [6]: 3.4 µM | GI50 [7]: 3.19 µM | GI50 [8]: 9.14 µM | GI50 [9]: 4.58 µM | GI50 [10]: 2.82 µM | GI50 [11]: 5.91 µM | viability at 2 µM [12]: 53.4% | GI50 [13]: 0.42 µM | GI50 [14]: 5.6 µM | GI50 [15]: 16.2 µM | Activity [16]: Active | GI50 [17]: 1.76 µM | GI50 [18]: 8 µM | GI50 [19]: 2.07 µM | Activity [20]: 0.1% | GI50 [21]: 1.74 µM | GI50 [22]: 15.4 µM | GI50 [23]: 2.94 µM | Activity [24]: 46.5% | GI50 [25]: 0.76 µM | GI50 [26]: > 100 µM | GI50 [27]: 6.81 µM | GI50 [28]: 3.22 µM | GI50 [29]: 4.08 µM | Activity [30]: Toxic | GI50 [31]: 2 µM

COCCn1cc(-c2csc(-c3c[nH]c4ccc(F)cc34)n2)c2cccnc21
LC50 [1]: 96.1 µM | GI50 [2]: 4.51 µM | GI50 [4]: > 100 µM | Activity [5]: Active | GI50 [6]: 3.38 µM | GI50 [7]: 2.9 µM | GI50 [8]: 8.82 µM | GI50 [32]: 5.56 µM | GI50 [9]: 3.88 µM | GI50 [10]: 2.02 µM | GI50 [11]: 8.86 µM | viability at 2 µM [12]: 70.7% | GI50 [13]: 0.65 µM | GI50 [14]: 5.27 µM | GI50 [15]: 98 µM | Activity [16]: Active | GI50 [17]: 2.59 µM | GI50 [18]: 4.1 µM | GI50 [19]: 2.19 µM | Activity [20]: 0.1% | GI50 [21]: 2.09 µM | GI50 [22]: 18.8 µM | GI50 [23]: 3.34 µM | Activity [24]: 29.2% | GI50 [25]: 1.77 µM | GI50 [27]: 5.06 µM | GI50 [28]: 3.14 µM | GI50 [29]: 4.54 µM | Activity [30]: Toxic | GI50 [31]: 1.98 µM

COCCn1cc(-c2nc(-c3c[nH]c4ncccc34)cs2)c2cc(OC)ccc21
LC50 [1]: < 100 µM | GI50 [2]: 4.41 µM | GI50 [3]: 3.49 µM | GI50 [4]: 5.51 µM | Activity [5]: Active | GI50 [6]: 1.32 µM | GI50 [7]: 4.31 µM | GI50 [8]: 2.07 µM | Activity [33]: 0% | GI50 [32]: 6.02 µM | GI50 [9]: 1.63 µM | GI50 [10]: 2.12 µM | GI50 [11]: 3.99 µM | GI50 [13]: 0.04 µM | GI50 [14]: 3.08 µM | GI50 [15]: 9.71 µM | Activity [16]: Active | GI50 [17]: 0.03 µM | GI50 [34]: 7.09 µM | GI50 [18]: 4.11 µM | GI50 [19]: 5.18 µM | GI50 [21]: 0.05 µM | GI50 [22]: 4.28 µM | GI50 [23]: 4.66 µM | GI50 [25]: 0.16 µM | GI50 [26]: 6.7 µM | GI50 [27]: 4.22 µM | GI50 [28]: 5.82 µM | GI50 [29]: 4.81 µM | Activity [30]: Non-Toxic | GI50 [31]: 0.07 µM

COCCn1cc(-c2csc(-c3c[nH]c4ccc(Br)cc34)n2)c2cccnc21
LC50 [1]: 83.3 µM | GI50 [2]: 6.89 µM | GI50 [3]: 13.9 µM | GI50 [4]: 7.72 µM | GI50 [6]: 3.07 µM | GI50 [7]: 3.36 µM | GI50 [8]: 4.44 µM | GI50 [32]: 3.87 µM | GI50 [9]: 3.21 µM | GI50 [10]: 7.98 µM | GI50 [11]: 7.34 µM | viability at 2 µM [12]: 63.6% | GI50 [13]: 1.97 µM | GI50 [14]: 3.04 µM | GI50 [15]: 12.2 µM | GI50 [17]: 2.74 µM | GI50 [34]: 5.14 µM | GI50 [18]: 5.35 µM | GI50 [19]: 2.17 µM | Activity [20]: 0.1% | GI50 [21]: 1.79 µM | GI50 [23]: 3.9 µM | Activity [24]: 36.3% | GI50 [25]: 2.74 µM | GI50 [27]: 3.68 µM | GI50 [28]: 3.27 µM | GI50 [29]: 3.8 µM | Activity [30]: Toxic | GI50 [31]: 2.05 µM
